Source: ChEMBL document CHEMBL1687854 (Antimicrob Agents Chemother, 2011)

Assays:
[1] = Renal clearance in healthy human at 500 mg, iv; type: ADME, organism-based, Kidney; settings: in vivo, read-out: CL_renal (converted)
Procedure, shortened: (§1)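 Healthy volunteers (n = 12) got a single 1-h 500-mg IV infusion. Plasma was sampled predose and at 0.25–12 h and assayed by LC-MS/MS (LLOQ 0.1 μg/ml). Noncompartmental analysis gave CL = dose/AUC0-∞ and CL_R = 0–12 h urinary amount/AUC0-12. Nonrenal CL = CL − CL_R. Values are means ± SD.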

[2] = Terminal half life in end stage renal disease patient undergoing 12 hours continuous venovenous hemofiltration at 500 mg, iv; type: ADME, organism-based; settings: human, in vivo, read-out: beta t1/2 (converted)
Procedure, shortened: (§2)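 Prefilter plasma was taken up to 12 h and measured by LC-MS/MS. Terminal λz came from log-linear regression over 1.5–12 h, and t1/2 = 0.693/λz (noncompartmental).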

[3] = AUC (0 to infinity) in end stage renal disease patient undergoing 12 hours continuous venovenous hemodiafiltration at 500 mg, iv; type: ADME, organism-based; design: dose 500 mg, route intravenous, time infinity; settings: human, plasma
Homo sapiens [4] = assay: (§3) Clearance in end stage renal disease patient undergoing 12 hours continuous venovenous hemodiafiltration at 500 mg, iv; type: ADME, organism-based; settings: in vivo, 12 h
[5] = as §3; type: ADME, organism-based; settings: human, in vivo, 500 mg
Homo sapiens [6] = assay: Toxicity in healthy human assessed as pancreatitis at 500 mg, iv after 2 days; type: organism-based; settings: in vivo, 48 h
Homo sapiens [7] = assay: (§4) Clearance in healthy human at 500 mg, iv; type: ADME, organism-based; settings: in vivo; procedure, shortened: as §1
[8] = as §4; type: ADME, organism-based; settings: in vivo, 500 mg; procedure, shortened: as §1
Homo sapiens [9] = assay: Toxicity in healthy human assessed as pancreatitis at 500 mg, iv after 1 day; type: organism-based; settings: in vivo, 24 h
Homo sapiens [10] = assay: (§5) Clearance in end stage renal disease patient undergoing 12 hours continuous venovenous hemofiltration at 500 mg, iv; type: ADME, organism-based; settings: in vivo, 12 h
[11] = as §5; type: ADME, organism-based; settings: human, in vivo, 500 mg
Homo sapiens [12] = assay: Non-renal clearance in healthy human at 500 mg, iv; type: ADME, organism-based; settings: in vivo; procedure, shortened: as §1
[13] = AUC (0 to infinity) in end stage renal disease patient undergoing 12 hours continuous venovenous hemofiltration at 500 mg, iv; type: ADME, organism-based; design: dose 500 mg, time infinity, route intravenous; settings: human, plasma
Homo sapiens [14] = assay: Non-renal clearance in end stage renal disease patient undergoing 12 hours continuous venovenous hemodiafiltration at 500 mg, iv; type: ADME, organism-based; settings: in vivo
Procedure, shortened: (§6)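 For dialysis-dependent subjects on CVVH or CVVHDF after a 1-h 500-mg IV infusion, nonrenal CL = CL − (CL_R + CL_CRRT). CL_CRRT was the UF (or UF/dialysate) flow rate for each collection interval × the average sieving (or saturation) coefficient, where each coefficient is the fluid/plasma concentration ratio from paired samples at 1.25–12 h. Values are means ± SD.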

[15] = Terminal half life in end stage renal disease patient undergoing 12 hours continuous venovenous hemodiafiltration at 500 mg, iv; type: ADME, organism-based; settings: human, in vivo, read-out: beta t1/2 (converted); procedure, shortened: as §2
Homo sapiens [16] = assay: Non-renal clearance in end stage renal disease patient undergoing 12 hours continuous venovenous hemofiltration at 500 mg, iv; type: ADME, organism-based; settings: in vivo; procedure, shortened: as §6

CL renal [1]	half-life [2]	AUC(0-inf) [3]	CL (Homo sapiens [4])	clearance [5]	CL (Homo sapiens [7])	clearance [8]	CL (Homo sapiens [10])	clearance [11]	CL (Homo sapiens [12])	AUC(0-inf) [13]	CL (Homo sapiens [14])	half-life [15]	CL (Homo sapiens [16])	SMILES	Activity (Homo sapiens [6])	Activity (Homo sapiens [9])
153 mL/min	4.24 h	87.5 µg·h/mL	5.98 L/h	98.2 mL/min	15.9 L/h	265 mL/min	4.94 L/h	82.4 mL/min	6.73 L/h	114 µg·h/mL	4.22 L/h	3.87 h	3.58 L/h	C[C@@H](O)[C@H]1C(=O)N2C(C(=O)O)=C(S[C@@H]3CN[C@H](CNS(N)(=O)=O)C3)[C@H](C)[C@H]12 [DORIPENEM]	Non-toxic	Toxic
									14.2 L/h					C[C@@H](O)[C@@H](C(=O)O)[C@@H]1NC(C(=O)O)=C(S[C@@H]2CN[C@H](CNS(N)(=O)=O)C2)[C@@H]1C		
